Consider 17 compounds from ChEMBL document CHEMBL1255187, “Structure-based design and synthesis of potent, ethylenediamine-based, mammalian farnesyltransferase inhibitors as anticancer agents” (J Med Chem, 2010).

Structures are written as SMILES.

Assay [1] addresses Geranylgeranyl transferase type 1 (Mus musculus, UniProt Q61239+Q8BUY9). In words: Inhibition of Rap1A geranylgeranylation expressed in mouse NIH3T3 cells. The assay is classed as functional, cell-based. In a few lines:
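Oncogenic H-Ras-transformed NIH3T3 cells were treated with a range of inhibitor concentrations. […] Detection used peroxidase-conjugated secondary antibodies and enhanced chemiluminescence. IC50 is the mean of three independent assays ± SD unless stated otherwise.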

The target of assay [2] is Geranylgeranyl transferase type I (Homo sapiens, UniProt P49354+P53609). Description: Inhibition of human geranylgeranyltransferase-1 assessed as incorporation of [3H]GGPP into H-Ras-CVLL. The class given is protein-complex assay. In a few lines: (§1)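 In vitro radiometric assay measuring transfer of [3H]FPP (FTase) or [3H]GGPP (GGTase-I) onto recombinant H-Ras-CVLS or H-Ras-CVLL, respectively.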

In assay [3] the target is Protein farnesyltransferase (Homo sapiens, UniProt P49354+P49356). Description: Inhibition of human farnesyltransferase assessed as incorporation of [3H]FPP into H-Ras-CVLS. The class given is protein-complex assay. In a few lines: as §1
The species entered for a further assay is Homo sapiens. Description: Selectivity ratio of IC50 for human geranylgeranyltransferase-1 to IC50 for human farnesyltransferase.
Assay [4] has as its target Protein farnesyltransferase (Mus musculus, UniProt Q61239+Q8K2I1). Description: Inhibition of H-Ras farnesylation expressed in mouse NIH3T3 cells. The class given is functional, cell-based. In a few lines: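 Oncogenic H-Ras-transformed NIH3T3 cells were treated with a range of inhibitor concentrations. Detection used peroxidase-conjugated secondary antibodies and enhanced chemiluminescence. IC50 is the mean of three independent assays ± SD unless stated otherwise.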

Take `Cn1cnc(S(=O)(=O)N(CCN(Cc2cncn2C)c2ccc(C#N)cc2)CCn2cccc2)c1`: the IC50 is greater than 10000 nM in assay [1], 510 nM in assay [2], 30 nM in assay [3] and 4300 nM in assay [4]. In addition, the Selectivity ratio in the assay filed under Homo sapiens is 17.

In the case of `Cn1cnc(S(=O)(=O)N(CCN(Cc2cncn2C)c2ccc(C#N)cc2)CC2CC2)c1`, the IC50 in assay [1] is greater than 10000 nM; in assay [2], greater than 10000 nM; in assay [3] it was 590 nM; in assay [4], greater than 10000 nM. The Selectivity ratio in the assay listed under Homo sapiens is greater than 17.

For `Cc1noc(C)c1CN(CCN(Cc1cncn1C)c1ccc(C#N)cc1)S(=O)(=O)c1cn(C)cn1`, the IC50 is greater than 10000 nM in assay [1], 1360 nM in assay [2], 510 nM in assay [3] and greater than 10000 nM in assay [4]. For the same compound, the Selectivity ratio in the assay filed under Homo sapiens is 2.7.

Regarding `C=C(Br)CN(CCN(Cc1cncn1C)c1ccc(C#N)cc1)S(=O)(=O)c1cn(C)cn1`, the IC50 in assay [1] was greater than 10000 nM; in assay [2], 5500 nM; in assay [3] it was 180 nM; in assay [4], 5700 nM. Besides, the Selectivity ratio in the assay filed under Homo sapiens is 31.

Regarding `Cn1cncc1CN(CCN(Cc1ccccc1)S(=O)(=O)c1cccs1)c1ccc(C#N)cc1`, the IC50 in assay [1] is greater than 10000 nM; in assay [2] it was 10000 nM; in assay [3], 50 nM; in assay [4], 500 nM. In addition, the Selectivity ratio in the assay listed under Homo sapiens came to 200.

Take `Cn1cnc(S(=O)(=O)N(CCN(Cc2cncn2C)c2ccc(C#N)cc2)Cc2ccc(C#N)cc2)c1`: the 50% inhibitory concentration (IC50) in assay [1] is greater than 10000 nM; in assay [2], 6500 nM; in assay [3], 370 nM; in assay [4], greater than 10000 nM. Moreover, in the assay filed under Homo sapiens, the Selectivity ratio amounted to 18.

Consider `Cn1cncc1CN(CCN(CC1CCCCC1)S(=O)(=O)c1ccccn1)c1ccc(C#N)cc1`, for which the IC50 in assay [1] was 6200 nM; in assay [2], 610 nM; in assay [3], 400 nM; in assay [4], 268 nM. For the same compound, the Selectivity ratio in the assay listed under Homo sapiens is 1.5.

Regarding `Cn1cnc(S(=O)(=O)N(CCN(Cc2cncn2C)c2ccc(C#N)cc2)CC(=O)NC(C)(C)C)c1`, the 50% inhibitory concentration (IC50) in assay [1] was greater than 10000 nM; in assay [2] it was greater than 10000 nM; in assay [3], 1400 nM; in assay [4], greater than 10000 nM. The Selectivity ratio in the assay listed under Homo sapiens was greater than 7.1.

For `C=CCN(CCN(Cc1cncn1C)c1ccc(C#N)cc1)S(=O)(=O)c1cn(C)cn1`, the IC50 was greater than 10000 nM in assay [1], greater than 10000 nM in assay [2], 54 nM in assay [3] and greater than 10000 nM in assay [4]. In addition, the Selectivity ratio in the assay filed under Homo sapiens was greater than 14.

Turning to `Cc1ccccc1CN(CCN(Cc1cncn1C)c1ccc(C#N)cc1)S(=O)(=O)c1cn(C)cn1`, the IC50 in assay [1] was greater than 10000 nM; in assay [2] it was 780 nM; in assay [3] it was 51 nM; in assay [4] it was 1000 nM. The Selectivity ratio in the assay filed under Homo sapiens was 15.

As for `Cc1nc(C)c(CN(CCN(Cc2cncn2C)c2ccc(C#N)cc2)S(=O)(=O)c2cn(C)cn2)s1`, the 50% inhibitory concentration (IC50) in assay [1] is greater than 10000 nM; in assay [2] it was greater than 10000 nM; in assay [3] it was 6200 nM; in assay [4], greater than 10000 nM. The Selectivity ratio in the assay listed under Homo sapiens was greater than 1.6.

`Cn1cncc1CN(CCN(Cc1ccccc1)S(=O)(=O)c1cccc2cccnc12)c1ccc(C#N)cc1`: the IC50 in assay [1] was greater than 10000 nM; in assay [2], 10000 nM; in assay [3], 30 nM; in assay [4], 600 nM. Also, the Selectivity ratio in the assay filed under Homo sapiens amounted to 333.

With `Cn1cnc(S(=O)(=O)N(CCN(Cc2cncn2C)c2ccc(C#N)cc2)CC2CCN(c3ncccn3)CC2)c1`, the IC50 is greater than 10000 nM in assay [1], greater than 10000 nM in assay [2], 510 nM in assay [3] and greater than 10000 nM in assay [4]. Further, in the assay filed under Homo sapiens, the Selectivity ratio was greater than 20.

For `Cn1cncc1CN(CCN(CC1CCCCC1)S(=O)(=O)c1ccccn1)c1ccc(C#N)cn1`, the IC50 in assay [1] stood at 19000 nM; in assay [2] it was 690 nM; in assay [3], 350 nM; in assay [4] it was 288 nM. In the assay filed under Homo sapiens, the Selectivity ratio was determined as 2.

For `Cn1cnc(S(=O)(=O)N(CCN(Cc2cncn2C)c2ccc(C#N)cc2)Cc2cccc(-c3ccccc3)c2)c1`, the IC50 was greater than 10000 nM in assay [1], 550 nM in assay [2], 230 nM in assay [3] and 3000 nM in assay [4]. Besides, the Selectivity ratio in the assay listed under Homo sapiens is 2.4.

Consider `Cn1cnc(S(=O)(=O)N(CCN(Cc2cncn2C)c2ccc(C#N)cc2)Cc2ccoc2)c1`, for which the half-maximal inhibitory concentration (IC50) in assay [1] is greater than 10000 nM; in assay [2], 6100 nM; in assay [3], 320 nM; in assay [4], 650 nM. Also, the Selectivity ratio in the assay filed under Homo sapiens came out at 19.

With `C=C(C)CN(CCN(Cc1cncn1C)c1ccc(C#N)cc1)S(=O)(=O)c1cn(C)cn1`, the IC50 was greater than 10000 nM in assay [1], 600 nM in assay [2], 114 nM in assay [3] and greater than 10000 nM in assay [4]. Further, in the assay filed under Homo sapiens, the Selectivity ratio was determined as 5.3.
